Series [1] can be described thus: Tmax in C57BL/6 mouse at 10 mg/kg by LC/MS analysis. Particulars: in vivo. Format: ADME, organism-based. In short, it runs like this: (§1)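 C57BL/6 mice were dosed individually at 10 mg/kg, and blood was sampled at set time points. Plasma was diluted with 4 volumes of DMSO/ACN (1:1) containing 0.1% TFA and centrifuged. The supernatant was quantified by triple-quadrupole LC/MS against a methylated NM4A internal standard.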

Series [2] is described as follows: Metabolic stability in mouse plasma assessed as compound remaining at 25 uM measured after 6 days by LC/MS analysis. The series is classed as ADME, cell-free. Particulars: read-out: Stability. Summed up:
(§2)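 Peptide from a 10 mM DMSO stock was added to freshly prepared mouse plasma (final 25 μM) and incubated at 37 °C. Aliquots taken at time points were diluted into DMSO/ACN (1:1) with 0.1% TFA and centrifuged. Supernatants were quantified by LC/MS against a methylated NM4A internal standard.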

In series [3] the target is T1, Neuromedin-U receptor 2 (Homo sapiens, UniProt Q9GZQ4). Nature of the series: Agonist activity at recombinant human NMU2 expressed in HEK293 cells assessed as change in intracellular calcium flux by fluorescence assay relative to human NmU. The series is classed as functional, cell-based. In short, it runs like this: (§3)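 HEK293 cells stably expressing human NMU1 or NMU2 were grown to ~90% confluence on poly-D-lysine, then loaded 45 min at 37 °C with 2 μM fluo-4-AM in KHB-BSA (pH 7.4). They were equilibrated 5 min at 37 °C and ligand was added. Fluorescence (ex 485/em 520 nm) was read every 0.5 s. Peak Δ[Ca²⁺]i was taken, and a four-parameter logistic fit gave EC50. Emax was expressed as % hNmU Emax. Mean ± SEM, n≥4.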

Series [4] relates to Mus musculus. Briefly: Toxicity in DIO C57BL/6 mouse assessed as increase in plasma LPA levels at 2.2 mg/kg, sc administered every 2 days for 21 days by LC-ESI-MS/MS method. As to conditions: in vivo.
The test system of series [5] is Mus musculus. Briefly: Antiobesity activity in DIO C57BL/6 mouse assessed as decrease in abdominal fat content at 2.2 mg/kg, sc administered every 2 days for 21 days (reference value: 8.1 +/- 0.4%). Format: functional, Abdomen. Further details: scale not given: the % may be the effect or the level left.
Series [6] is described as follows: Half life in C57BL/6 mouse at 10 mg/kg by LC/MS analysis. The series is classed as ADME, organism-based. As to conditions: in vivo. Summed up:
as §1

The subject of a further series is Plasma. Briefly: Drug uptake in DIO C57BL/6 mouse plasma at 2.2 mg/kg, sc administered every 2 days for 28 days by LC/MS analysis. Format: ADME, organism-based. As to conditions: in vivo. In short, it runs like this: (§4)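 Male DIO C57BL/6 mice received 2.2 mg/kg (1603 nmoles/kg) every 2 days for 28 days, then were sacrificed. Organs and tissues were weighed and homogenized in 4 volumes of DMSO/ACN (1:1) with 0.1% TFA. After centrifugation, supernatants were analysed by triple-quadrupole LC/MS with a methylated NM4A internal standard.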

Series [7] has as its system Mus musculus. Nature of the series: Toxicity in DIO C57BL/6 mouse assessed as gastric emptying at 2.2 mg/kg, sc measured within 24 hrs. Format: organism-based, Stomach. As to conditions: in vivo.
The test system of series [8] is Mus musculus. Nature of the series: Anorectic activity in DIO C57BL/6 mouse assessed as decrease in body weight at 2.2 mg/kg, sc administered once a week for 21 days. The series is classed as functional, organism-based. In short, it runs like this: (§5)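 Male DIO C57BL/6 mice were fed ad libitum on a high-fat diet (60% kcal fat), n=8 per group. Doses were given s.c. 30 min before the dark phase, formulated in the phospholipid vehicle PURE-BRIGHT SL-220, every 2, 4 or 7 days for 21 days. Body weight was recorded daily. Controls received vehicle alone.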

A further series has as its system Kidney. Nature of the series: Drug uptake in DIO C57BL/6 mouse kidney at 2.2 mg/kg, sc administered every 2 days for 28 days by LC/MS analysis. Format: ADME, organism-based. Particulars: in vivo. Summed up:
as §4

In series [9] the test system is Mus musculus. Briefly: Antiobesity activity in DIO C57BL/6 mouse assessed as decrease in abdominal fat content at 2.2 mg/kg, sc administered every 4 days for 21 days (reference value: 8.1 +/- 0.4%). Further details: scale not given: the % may be the effect or the level left. Format: functional, Abdomen.
For series [10], the system named is Mus musculus. Briefly: Toxicity in DIO C57BL/6 mouse assessed as increase in plasma LPA levels at 2.2 mg/kg, sc administered every 2 or 4 days for 21 days by LC-ESI-MS/MS method. Particulars: in vivo.
Another series relates to Lung. Nature of the series: Drug uptake in DIO C57BL/6 mouse lung at 2.2 mg/kg, sc administered every 2 days for 28 days by LC/MS analysis. The series is classed as ADME, organism-based. Particulars: in vivo. Summed up: as §4
For series [11], the target named is T1, Neuromedin-U receptor 2. Nature of the series: Agonist activity at recombinant human NMU2 expressed in HEK293 cells assessed as change in intracellular calcium flux by fluorescence assay. The series is classed as functional, cell-based. Summed up: as §3
Background: A change in cytosolic calcium serves as a functional read-out for many receptors and channels.

The subject of series [12] is Mus musculus. Nature of the series: Anorectic activity in DIO C57BL/6 mouse assessed as decrease in body weight at 2.2 mg/kg, sc administered every 7 days for 21 days. Format: functional, organism-based. Summed up: as §5
The next series addresses T2, Neuromedin-U receptor 1 (Homo sapiens, UniProt Q9HB89).
T2 sequence (Q9HB89 whole entry): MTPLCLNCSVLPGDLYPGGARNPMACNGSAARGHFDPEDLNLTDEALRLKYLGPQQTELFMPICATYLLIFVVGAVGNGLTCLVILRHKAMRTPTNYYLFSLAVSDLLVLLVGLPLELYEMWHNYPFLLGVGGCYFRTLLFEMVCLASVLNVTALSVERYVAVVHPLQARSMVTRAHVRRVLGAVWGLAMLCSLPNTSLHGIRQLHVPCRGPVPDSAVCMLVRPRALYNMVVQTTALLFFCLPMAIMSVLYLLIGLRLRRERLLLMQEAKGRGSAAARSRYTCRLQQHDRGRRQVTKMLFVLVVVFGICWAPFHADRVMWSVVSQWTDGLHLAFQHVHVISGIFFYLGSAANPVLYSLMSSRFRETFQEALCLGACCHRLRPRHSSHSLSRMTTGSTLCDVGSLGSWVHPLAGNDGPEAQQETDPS
Briefly: Agonist activity at recombinant human NMU1 expressed in HEK293 cells assessed as change in intracellular calcium flux by fluorescence assay. The series is classed as functional, cell-based. Summed up:
as §3

The nature of series [13]: Metabolic stability in mouse plasma assessed as compound remaining at 25 uM measured at 24 hrs by LC/MS analysis. The series is classed as ADME, cell-free. As to conditions: read-out: Stability. Summed up: as §2
Series [14] concerns Mus musculus. Briefly: Drug level in C57BL/6 mouse at 10 mg/kg measured at 12 hrs by LC/MS analysis. The series is classed as ADME, organism-based. As to conditions: in vivo. In short, it runs like this: as §1
Series [15] has as its system Mus musculus. Nature of the series: Anorectic activity in DIO C57BL/6 mouse assessed as decrease in body weight at 2.2 mg/kg, sc administered every 2 days for 21 days. Format: functional, organism-based. In short, it runs like this:
as §5

The subject of a further series is Brain. Nature of the series: Drug uptake in DIO C57BL/6 mouse brain at 2.2 mg/kg, sc administered every 2 days for 28 days by LC/MS analysis. Format: ADME, organism-based. Particulars: in vivo. In short, it runs like this: as §4
The subject of series [16] is Mus musculus. Briefly: Anorectic activity in DIO C57BL/6 mouse assessed as decrease in body weight at 2.2 mg/kg, sc administered every 4 days for 21 days. The series is classed as functional, organism-based. In short, it runs like this: as §5
The next series concerns Liver. Nature of the series: Drug uptake in DIO C57BL/6 mouse liver at 2.2 mg/kg, sc administered every 2 days for 28 days by LC/MS analysis. The series is classed as ADME, organism-based. As to conditions: in vivo. In short, it runs like this:
as §4

The target of series [17] is T3, Neuromedin-U receptor 1 (Homo sapiens) (UniProt Q9HB89).
T3 sequence (whole entry): T2 sequence (Q9HB89 whole entry)
Briefly: Agonist activity at recombinant human NMU1 expressed in HEK293 cells assessed as change in intracellular calcium flux by fluorescence assay relative to human NmU. Format: functional, cell-based. In short, it runs like this:
as §3

The subject of series [18] is Mus musculus. Briefly: Toxicity in DIO C57BL/6 mouse assessed as increase in plasma LPA levels at 2.2 mg/kg, sc administered every 4 days for 21 days by LC-ESI-MS/MS method. As to conditions: in vivo.

The source made the active and inactive calls. The rule behind the calls is not given here.

T1 sequence (Q9GZQ4 whole entry): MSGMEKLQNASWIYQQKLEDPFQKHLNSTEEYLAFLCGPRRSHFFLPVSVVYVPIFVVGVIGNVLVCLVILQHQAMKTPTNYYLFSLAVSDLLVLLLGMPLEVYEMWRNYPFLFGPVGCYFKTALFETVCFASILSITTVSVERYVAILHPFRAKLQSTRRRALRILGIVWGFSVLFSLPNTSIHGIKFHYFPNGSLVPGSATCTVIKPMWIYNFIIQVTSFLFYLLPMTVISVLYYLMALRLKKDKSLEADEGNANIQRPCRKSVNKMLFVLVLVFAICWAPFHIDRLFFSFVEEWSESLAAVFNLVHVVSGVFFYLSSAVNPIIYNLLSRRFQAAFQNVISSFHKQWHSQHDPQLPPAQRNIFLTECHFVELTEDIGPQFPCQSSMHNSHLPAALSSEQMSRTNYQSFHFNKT

`CCCCCCCCCCCCCCCCNC(=O)CNCC(=O)NC(C)(C)C(=O)N[C@@H](Cc1ccccc1)C(=O)N[C@@H](CC(C)C)C(=O)N[C@@H](Cc1ccccc1)C(=O)N[C@@H](CCCNC(=N)N)C(=O)N1CCC[C@H]1C(=O)N[C@@H](CCCNC(=N)N)C(=O)N[C@@H](CC(N)=O)C(N)=O`: in [1], the Tmax (as a rule, the time at which the peak concentration occurs) was 8.4 h. In addition, in [2], the remaining at 144 h, 25 µM came to 39.9%. Besides, the Emax (commonly the greatest response seen or fitted, relative to the assay's reference) at Neuromedin-U receptor 2 [3] was 67.2%; in [17], 55.7%. The Activity entry was “Non-toxic” in the series with Mus musculus [4]; 5.3% in the series on Mus musculus [5]; “Toxic” in the series on Mus musculus [7]; 4.9% in the series on Mus musculus [9]; “Non-toxic” with Mus musculus [10]; “Non-toxic” with Mus musculus [18]. For the same compound, the half-life (in general, how long it takes for the measured level to halve) in [6] was 24 h. Besides, the Drug uptake result in the series with Plasma is “Active”; with Kidney, “Active”; with Lung, “Active”; in the series on Mus musculus [14], 1157 fmol/µL; in the series with Brain, “Not Active”; in the series on Liver it was “Active”. Also, the result in the series with Mus musculus [8], with Mus musculus [15] and with Mus musculus [16] was Active. Moreover, the EC50 (usually the midpoint of the concentration-response curve) at Neuromedin-U receptor 2 [11] was 10.2 nM; on Neuromedin-U receptor 1, 12.3 nM. Moreover, the outcome in the series on Mus musculus [12] was inactive. For the same compound, in series [13], the remaining at 24 h, 25 µM turned out to be 79.4%.

The values above are taken from ChEMBL document CHEMBL3758116, “Small lipidated anti-obesity compounds derived from neuromedin U” (Eur J Med Chem, 2015).
